# Experimental data from ChEMBL document CHEMBL1127574, “Design and synthesis of ellipticinium salts and 1,2-dihydroellipticines with high selectivities against human CNS cancers in vitro” (1994).
# How the values were obtained:
# Type in all cases: functional
# HL-60 = experiment: Tested in vitro for cytotoxicity in HL-60(TB) cell line of Leukemia; settings: Homo sapiens, read-out: Log TGI (converted)
# How it was run: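 Compounds were dissolved in DMSO and diluted 500-fold in aqueous medium. Aliquots of the resulting solution or suspension were added to the cultured cells for 48 h. Growth was read colorimetrically, either by tetrazolium reduction to formazan in viable cells or by a total-protein stain.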
# SF-539 = experiment: Tested in vitro for cytotoxicity in SF-539 cell line of CNS Cancer; settings: Homo sapiens, read-out: Log TGI (converted)
# How it was run: (§1)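 Compounds dissolved in DMSO, then diluted 500-fold into aqueous medium. The resulting aqueous solutions or suspensions were added to the cultured human tumour cell lines, and the cells were exposed for 48 h. Growth was read colorimetrically in one of two ways: a metabolic assay in which viable cells reduce a tetrazolium salt to a formazan dye, or a protein stain for total cellular protein.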
# NCI-H226 = experiment: Tested in vitro for cytotoxicity in NCI-H226 cell line of Non-Small Cell Lung Cancer; settings: Homo sapiens, read-out: Log TGI (converted); how it was run: as §1
# SNB-75 = experiment: Tested in vitro for cytotoxicity in SNB-75 cell line of CNS Cancer; settings: Homo sapiens, read-out: Log TGI (converted)
# How it was run: (§2)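 Compounds dissolved in DMSO and diluted 500-fold into aqueous medium; aliquots of the resulting solutions or suspensions added to cultured human tumor cells for 48 h. Growth read colorimetrically, either by tetrazolium reduction to formazan by viable cells or by protein staining of total cellular protein.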
# OVCAR-8 = experiment: Tested in vitro for cytotoxicity in OVCAR-8 cell line of Ovarian Cancer; settings: Homo sapiens, read-out: Log TGI (converted); how it was run: as §1
# DMS-273 = experiment: Tested in vitro for cytotoxicity in DMS273 cell line of Small Cell Lung Cancer; settings: Homo sapiens, read-out: Log TGI (converted); how it was run: as §1
# OVCAR-4 = experiment: Tested in vitro for cytotoxicity in OVCAR-4 cell line of Ovarian Cancer; settings: Homo sapiens, read-out: Log TGI (converted); how it was run: as §1
# SNB-78 = experiment: Tested in vitro for cytotoxicity in SNB-78 cell line of CNS Cancer; settings: Homo sapiens, read-out: Log TGI (converted); how it was run: as §2
# A549 [1] = experiment: Tested in vitro for cytotoxicity in A549/ATCC cell lines; settings: Homo sapiens; how it was run: as §1
# RXF 393 = experiment: Tested in vitro for cytotoxicity in RXF-393 cell line of Renal cancer; settings: Homo sapiens, read-out: Log TGI (converted); how it was run: as §1
# A549 [2] = experiment: Tested in vitro for cytotoxicity in A549/ATCC cell line of Non-Small Cell Lung Cancer; settings: Homo sapiens, read-out: Log TGI (converted); how it was run: as §1
# SW-620 = experiment: Tested in vitro for cytotoxicity in SW-620 cell line of Colon Cancer; settings: Homo sapiens, read-out: Log TGI (converted); how it was run: as §2
# NCI-H460 = experiment: Tested in vitro for cytotoxicity in NCI-H460 cell line of Non-Small Cell Lung Cancer; settings: Homo sapiens, read-out: Log TGI (converted); how it was run: as §1
# ACHN = experiment: Tested in vitro for cytotoxicity in ACHN cell line of Renal cancer; settings: Homo sapiens, read-out: Log TGI (converted); how it was run: as §1
# SF-295 = experiment: Tested in vitro for cytotoxicity in SF-295 cell line of CNS Cancer; settings: Homo sapiens, read-out: Log TGI (converted); how it was run: as §1
# IGROV-1 [3] = experiment: Tested in vitro for cytotoxicity in IGROV1 cell lines; settings: Homo sapiens; how it was run: as §1
# Malme-3M = experiment: Tested in vitro for cytotoxicity in MALME-3M; settings: Homo sapiens; how it was run: as §1
# OVCAR-5 = experiment: Tested in vitro for cytotoxicity in OVCAR-5 cell line of Ovarian Cancer; settings: Homo sapiens, read-out: Log TGI (converted); how it was run: as §1
# NCI-H23 = experiment: Tested in vitro for cytotoxicity in NCI-H23 cell line of Non-Small Cell Lung Cancer; settings: Homo sapiens, read-out: Log TGI (converted); how it was run: as §1
# SK-MEL-28 = experiment: Tested in vitro for cytotoxicity in SK-MEL-28 cell line of Melanoma; settings: Homo sapiens, read-out: Log TGI (converted); how it was run: as §1
# HOP-92 = experiment: Tested in vitro for cytotoxicity in HOP-92 cell line of Non-Small Cell Lung Cancer; settings: Homo sapiens, read-out: Log TGI (converted); how it was run: as §1
# TK-10 = experiment: Tested in vitro for cytotoxicity in TK-10 cell line of Renal cancer; settings: Homo sapiens, read-out: Log TGI (converted); how it was run: as §2
# SK-OV-3 = experiment: Tested in vitro for cytotoxicity in SK-OV-3 cell line of Ovarian Cancer; settings: Homo sapiens, read-out: Log TGI (converted); how it was run: as §2
# NCI-H322M = experiment: Tested in vitro for cytotoxicity in NCI-H322M cell line of Non-Small Cell Lung Cancer; settings: Homo sapiens, read-out: Log TGI (converted); how it was run: as §1
# IGROV-1 [4] = experiment: Tested in vitro for cytotoxicity in IGROV1 cell line of Ovarian Cancer; settings: Homo sapiens, read-out: Log TGI (converted); how it was run: as §1
# 786-0 = experiment: Tested in vitro for cytotoxicity in 786-0 cell line of Renal cancer; settings: Homo sapiens, read-out: Log TGI (converted); how it was run: as §1
# LOX IMVI = experiment: Tested in vitro for cytotoxicity in LOX IMVI cell line of Melanoma; settings: Homo sapiens, read-out: Log TGI (converted); how it was run: as §1
# COLO 205 = experiment: Tested in vitro for cytotoxicity in COLO 205 cell line of Colon Cancer; settings: Homo sapiens, read-out: Log TGI (converted); how it was run: as §1
# KM12 = experiment: Tested in vitro for cytotoxicity in KM12 cell line of Colon Cancer; settings: Homo sapiens, read-out: Log TGI (converted); how it was run: as §1
# DMS-114 = experiment: Tested in vitro for cytotoxicity in DMS114 cell line of Small Cell Lung Cancer; settings: Homo sapiens, read-out: Log TGI (converted); how it was run: as §1
# SF-268 = experiment: Tested in vitro for cytotoxicity in SF-268 cell lines; settings: Homo sapiens; how it was run: as §1
compound,measurement,setting,value
COc1ccc2[nH]c3c(C)c4c(c(C)c3c2c1)CN(C)C=C4,TGI,HL-60,63.1 µM
same,TGI,SF-539,2 µM
same,TGI,NCI-H226,0.794 µM
same,TGI,SNB-75,0.794 µM
same,TGI,OVCAR-8,15.8 µM
same,TGI,DMS-273,12.6 µM
same,TGI,OVCAR-4,25.1 µM
same,TGI,SNB-78,5.01 µM
same,GI50,A549 [1],0.993 µM
same,TGI,RXF 393,31.6 µM
same,TGI,A549 [2],50.1 µM
same,TGI,SW-620,15.8 µM
same,TGI,NCI-H460,10 µM
same,TGI,ACHN,63.1 µM
same,TGI,SF-295,7.94 µM
same,GI50,IGROV-1 [3],1.68 µM
same,GI50,Malme-3M,1.44 µM
same,TGI,OVCAR-5,31.6 µM
same,TGI,NCI-H23,3.98 µM
same,TGI,SK-MEL-28,12.6 µM
same,TGI,HOP-92,25.1 µM
same,TGI,TK-10,50.1 µM
same,TGI,SK-OV-3,63.1 µM
same,TGI,NCI-H322M,15.8 µM
same,TGI,IGROV-1 [4],39.8 µM
same,TGI,786-0,12.6 µM
same,TGI,LOX IMVI,25.1 µM
same,TGI,COLO 205,5.01 µM
same,TGI,KM12,15.8 µM
same,TGI,DMS-114,2.51 µM
same,GI50,SF-268,0.186 µM
